# Assay outcomes deposited in PubChem BioAssay by Broad Institute.
# A selection: hits, their analogues and other compounds. The true share with any hit is near 3.5%.
# MITF TRPM1 HTS – increases MITF-driven TRPM1 promoter luciferase signal; SK-MEL-5 TRPM1-promoter luciferase, 24 h; % of positive control, neutral wells = 0; activation, % at 12.5 µM; 0.75% of 300,000 active; AID 588334;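 active = mean activation of at least 80% with every replicate also reaching 80%; inconclusive = mean reaches 80% but some replicate falls short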;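 also: 0% = neutral control wells and 100% = parthenolide positive control wells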
# HIV Env fusion – HIV envelope-mediated fusion inhibition; HeLa-JRFL Env/CEM21 cell fusion, luciferase; 1.1% of 360,000 active; inhibition, % at 12.3 µM;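 active = mean replicate inhibition score of at least 50 and every replicate individually at or above 50; inconclusive = only one of the two criteria met; inactive = mean below 50 and not all replicates reaching 50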;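 also: 0% = plate neutral controls and 100% = maraviroc near 300 nM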
# Cneo AK release – Cryptococcus neoformans lysis via adenylate kinase release | AID 651654 | lysis activity, % at 15 µM | 0.2% of 360,000 active | C. neoformans lysis, adenylate kinase release luminescence, 4 h; normalised: neutral wells 0, clomiphene wells 100;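 active = mean lysis activity across replicates of at least 80%, whatever share of replicates individually reach that level; inactive = mean lysis activity below 80%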
#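 Material – Cryptococcus neoformans yeast cells · Quantity – 5 × 10^6 yeast cells/mL · Buffer or medium – YPD medium · Compound – single dose · Timing – 4 h static compound exposure, 37 °C, read 1 h post-reagent · Signal – adenylate kinase release luminescence · Read-out basis – lysis from increased AK signal · Benchmarks – Clomiphene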
# Wnt bcat act – activates Wnt/beta-catenin signaling in a reporter cell assay; activator, plate reader; activation, % at 9.35 µM; 1.2% of 300,000 active; in the data active = activation above about 30%, passing the limit was not always enough; inconclusive = no clear call, values can overlap the other calls;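 also: 0% = neutral control wells and 100% = positive control wells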
# esBAF inh – inhibitors of esBAF chromatin remodeling in mouse ES cells | Bmi1-luciferase knock-in reporter, 24 h; 100% = twice the neutral-well signal | reporter increase, % at 12.5 µM | 2% of 350,000 active; in the data active = activation above about 40%; inconclusive = no clear call, values can overlap the other calls;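 also: 0% = median of the plate's neutral control wells and 100% = double that signal; a rise in the Bmi1 reporter signal indicates esBAF inhibition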
# ERAP1 inh – inhibitors of human ERAP1 aminopeptidase. recombinant ERAP1, Leu-AMC fluorescence, 60 min. inhibition, % at 10.7 µM. 0.15% of 340,000 active. AID 652197;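 active = mean replicate inhibition of at least 30%, or all replicates individually reaching that 30% level; inactive = mean below 30% and not every replicate reaching it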;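 also: 0% = neutral control wells and 100% = L-leucinethiol positive control wells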
# * = called active by the depositor; i = inactive; ? = inconclusive; . = not tested or not shown; [ ] = remark or other dose.
SMILES,MITF TRPM1 HTS,HIV Env fusion,Cneo AK release,Wnt bcat act,esBAF inh,ERAP1 inh
Brc1ccc(/C=N/Nc2ccccn2)cc1,50,-16,3,16,70*,-3
COc1ccc(CN(C)C[C@@H]2Oc3c(NC(=O)c4ccc(-c5nccs5)cc4)cccc3C(=O)N([C@H](C)CO)C[C@H]2C)cc1,.,.,0,.,8,1
CC(C)c1ccc(C(O)c2cnc(C(C)C)n2C)cc1 (centres undefined),40,3,3,8,73*,-2
Cc1ccc(NC(=O)c2noc3c2CCc2ccccc2-3)cc1,.,-46,0,42*,60*,.
CCc1ccc(CNC(=O)Cc2ccc(NC(=O)C3=C(C)OCCS3)cc2)cc1,13,i,-2,7,21,2
O=C([C@H]1[C@H](CO)[C@H]2Cn3c(ccc(C4=CCCCC4)c3=O)[C@@H]1N2Cc1nccs1)N1CCCCC1,.,26[16.7 µM],-4,.,2,0
COc1ccc(NC(=O)Nc2ccc3c(c2)C(=O)N([C@@H](C)CO)C[C@H](C)[C@H](CN(C)C(=O)Nc2ccccc2)O3)cc1,.,6[16.7 µM],-1,.,-1,-1
CSc1cccc(NC(=O)c2cnn3ccccc23)c1,104*,-94,.,40*,.,-6
Cc1ccc2oc(C(=O)Nc3ccc(S(=O)(=O)Nc4onc(C)c4C)cc3)c(C)c2c1,4,13,0,0,59*,1
C[C@H](CO)N1C[C@H](C)[C@H](CN(C)S(=O)(=O)c2ccc(Cl)cc2)OCCCC[C@H](C)Oc2ccc(NC(=O)c3ccccc3)cc2C1=O,.,1[16.7 µM],1,.,11,1
CC(C)c1ccc(NC(=O)c2n[nH]c(=O)c3ccccc23)cc1,39,-41,.,9,60*,-1
Cc1ccc(NC(=O)c2ccc3nc[nH]c3c2)nc1,28,-45,-1,26,.,1
COc1ccc(S(=O)(=O)Nc2cccc3c2O[C@@H](CN(C)C(=O)NC(C)C)[C@@H](C)CN([C@H](C)CO)C3=O)cc1,.,-11[16.7 µM],2,.,4,0
CCn1c(O)c(N=Nc2ccc3ccccc3n2)c2ccccc21,116*,-124,.,-1,.,-4
O=C(NCc1ccccc1)c1cc2ccccc2oc1=O,59,-6,-1,12,27,8
CCc1ccc(/C=C2\SC(=S)N(CCCC(=O)NC3=NCCS3)C2=O)cc1,.,59*,-1,-8,-74,-3
Cc1cccc(S(=O)(=O)N2C[C@H]3[C@@H](c4ccccc42)[C@H](CO)N3C(=O)C2CC2)c1,.,.,-5,.,-1,-2
O=S(=O)(N[C@@H]1CC[C@@H](CCn2cc(C3CC3)nn2)O[C@@H]1CO)c1ccc(F)cc1,.,25[16.7 µM],21,.,-1,-1
Cc1ccc(C(O)c2ncc(-c3ccc4ccccc4c3)[nH]2)cc1 (centres undefined),.,-13,3,-2,53*,-4
COc1ccc(C2CC(=O)N(C)c3ccccc3S2)cc1OC (centres undefined),35,-2,.,54*,28,2
O=C(c1cccs1)c1coc2ccc(O)cc12,94*,-87,-2,51*,67*,.
CC1(C)Cc2c(sc3nc(SCC(=O)NCc4ccco4)n(-c4ccccc4)c(=O)c23)CS1,7,.,.,.,-2,.
CCOC(=O)N1N=C(CC)CC1(O)C(F)(F)F (centres undefined),-4,-80,1,34*,.,.
CCSc1ccc(/C(N)=N/OC(=O)c2cccs2)cn1,108*,-48,-4,29,57*,0
COCC(=O)NC[C@H]1N[C@H](CO)[C@H]1c1ccc(C2=CCCC2)cc1,.,.,97*,.,-4,.
SMILES,MITF TRPM1 HTS,HIV Env fusion,Cneo AK release,Wnt bcat act,esBAF inh,ERAP1 inh
CCOC(=O)N1N=C(c2ccc(C)cc2)CC1(O)C(F)(F)F (centres undefined),35,.,-3,23,-7,-1
CC(C)(C)n1nnnc1C(c1cccc(C#N)c1)N1CCCCCC1 (centres undefined),-1,94*,3,13,0,.
CN(C)c1ccc(Nc2ccc([N+](=O)[O-])cn2)cc1,.,-42,1,9,50*,-3
Cc1ccnc(NC(=O)c2ccc(S(=O)(=O)N3CCC(C)CC3)cc2)c1,97*,-48,.,36*,.,0
O=C(CSc1nnc(-c2ccc(O)cc2)o1)Nc1ccc2c(c1)OCCO2,50,.,-1,.,-10,.
CC(C)NC(=O)N(C)C[C@@H]1Oc2c(NC(=O)C3CC3)cccc2C(=O)N([C@H](C)CO)C[C@H]1C,.,1[16.7 µM],42,.,-2,4
CC(C)(C)c1cc(N2CCOCC2)n2ncc(-c3ccccc3)c2n1,17,10,0,0,1,32*
CC1CCC(=C(C#N)c2nc(-c3cc4ccccc4oc3=O)cs2)CC1 (centres undefined),88*,.,-1,.,39,.
Cc1c(CC(=O)NCCCC(=O)O)c(=O)oc2cc3occ(-c4ccccc4)c3cc12,-1,-11,-3,3,-9,-1
C[C@@H]1CN([C@H](C)CO)C(=O)c2cccc(NC(=O)c3ccncc3)c2O[C@H]1CN(C)CC1CCCCC1,.,93*[16.7 µM],-7,.,5,0
S=C(Nc1ccccc1)Nc1nc2ccccc2n1CCOc1ccc(Br)cc1,3,21,.,-9,-6,.
Cc1ccc(C(=O)Cn2cnc3ccccc3c2=O)cc1,89*,.,-1,27,56*,.
COc1ccc(CN(C(=O)Cc2c[nH]c3ccccc23)C(C(=O)NC2CCCCC2)c2ccc(C)o2)cc1 (centres undefined),-6,109*,2,-7,-3,.
Cc1cc(C(=O)Nc2cccc3c2O[C@@H](CN(C)S(=O)(=O)c2ccccc2)[C@H](C)CN([C@@H](C)CO)C3=O)n(C)n1,0,2,-3,-3,1,0
COc1ccc(N(CC(=O)NC2CC3CCC2C3)S(=O)(=O)c2ccc(C)cc2)cc1Cl (centres undefined),.,8,.,51*,.,1
Cc1ccc(S(=O)(=O)N[C@@H]2CC[C@@H](CCNC(=O)Cc3ccccn3)O[C@@H]2CO)cc1,.,-10[16.7 µM],-2,.,-3,-4
Cc1cc2cc3c(cc2nc1SCC(=O)N1CCOCC1)OCO3,.,18,-1,0,10,4
N#C[C@@H]1[C@H](c2ccc(-c3cccc(F)c3)cc2)[C@H](CO)N1C(=O)NC1CCCC1,.,65*[16.7 µM],1,.,6,-1
COCC(=O)Nc1ccc2c(c1)OC[C@@H](C)N(CC1CC1)C[C@@H](C)[C@@H](OC)CN(C)C2=O,.,9[16.7 µM],-1,.,3,.
COc1ccc(NC(=O)Nc2cccc3c2O[C@@H](CN(C)CC2CC2)[C@H](C)CN([C@@H](C)CO)C3=O)cc1,.,-14[16.7 µM],-2,.,6,-3
Cc1cccc(/C(N)=N/OC(=O)c2cccc3ccccc23)c1,41,-89,3,25,49*,-1
C[C@H]1CN([C@@H](C)CO)C(=O)c2cc(C#Cc3ccccc3F)cnc2O[C@@H]1CN(C)C(=O)C1CCC1,.,-7[16.7 µM],-3,.,-4,-3
